Data on two molecules can be found in ChEMBL document CHEMBL4000155, “Synthesis and Antileukemic Activities of Piperlongumine and HDAC Inhibitor Hybrids against Acute Myeloid Leukemia Cells” (J Med Chem, 2016).

What is called IC50 is the point on the concentration scale where inhibition reaches its midpoint.

Molecules are shown by their SMILES. The source made the active and inactive calls. The calls are words filed in the database; no cut-off is given here.

In one test the test system is CMK. As to the kind of experiment: Antiproliferative activity against Ara-C resistant human CMK cells after 72 hrs in presence of SAHA by MTT assay. The class given is functional, cell-based. In a few lines: (§1)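 AML cell lines grown in RPMI 1640 with 10% FBS (20% for MOLM-13), 2 mM L-glutamine and penicillin/streptomycin at 37 °C, 5% CO2. Ara-C-resistant HL-60 and CMK sublines came from stepwise cytarabine selection and were kept in 600 nM or 300 nM cytarabine respectively. Cells were treated 72 h. MTT 0.05 mg/mL, 3 h at 37 °C, DMSO solubilization, absorbance at 570 nm. IC50 given ± SEM.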
Background: Tetrazolium assays rely on reduction of a dye to a coloured formazan, in cell work by metabolically active cells.

The test system of test [1] is MOLM-13. Nature of the test: Induction of apoptosis in human MOLM13 cells harboring wild type p53/FLT3-ITD mutant at 1 uM after 24 hrs in presence of SAHA by annexin V-FITC/PI staining based flow cytometry. Type of test: functional. The gist of the method: (§2)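 Cells treated 24 h, single agents or SAHA+PL at 1:1 (each drug at the stated concentration). Annexin V-FITC/PI kit staining, then flow cytometry, reported as % Annexin V+ cells. Three independent experiments in triplicate, with data from one representative experiment. DMSO <0.1% vehicle control.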
Background: In flow cytometry, cells or beads pass a laser one at a time.

Test [2] deals with U-937. Nature of the test: Induction of apoptosis in p53 null human U937 cells at 2 uM preincubated with NAC for 3 hrs followed by compound addition measured after 24 hrs in presence of SAHA by annexin V-FITC/PI staining based flow cytometry. The class given is functional, cell-based. In a few lines:
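U937 cells preincubated 3 h with 3 mM NAC or vehicle and washed with PBS to remove excess NAC. Then drug alone or with SAHA for 24 h. Apoptosis scored as % Annexin V+ by Annexin V-FITC/PI flow cytometry; vehicle DMSO < 0.1% v/v.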

In test [3] the test system is U-937. Nature of the test: Induction of cell death in p53 null human U937 cells at 1 to 4 uM after 24 hrs by annexin V-FITC/PI staining based flow cytometry. The class given is functional. In a few lines:
(§3)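 Human U937 AML cells (p53 null) in RPMI 1640 with 10% FBS, 2 mM L-glutamine, penicillin/streptomycin, 37 °C, 5% CO2. Exposed 24 h to compound alone or with SAHA; vehicle DMSO < 0.1% v/v. Annexin V-FITC/PI staining and flow cytometry, reported as % Annexin V+ cells. Three independent experiments in triplicate; one representative shown. EC50 taken as concentration giving 50% Annexin V+ cells versus vehicle.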

Test [4] concerns U-937. Nature of the test: Antiproliferative activity against p53 null human U937 cells after 72 hrs in presence of SAHA by MTT assay. Type of test: functional, cell-based. To be noted: U-937, 72 h. The gist of the method:
as §1

The test system of test [5] is U-937. As to the kind of experiment: Induction of apoptosis in p53 null human U937 cells at 1 uM after 24 hrs in presence of SAHA by annexin V-FITC/PI staining based flow cytometry. The class given is functional. In a few lines:
as §2

Test [6] concerns U-937. As to the kind of experiment: Effect on SAHA-induced DNA damage in p53 null human U937 cells assessed as decrease in CHK1 expression level by measuring ratio of CHK1 to beta-actin level at 2 uM after 24 hrs by Western blot analysis relative to control. The class given is functional. The gist of the method: (§4)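 U937 cells treated 24 h, alone or PL+SAHA. Whole-cell lysates (protease/phosphatase inhibitors) immunoblotted for γH2AX, CHK1, RAD51, Bim and XIAP. Band densitometry normalised to β-actin, then expressed as fold change relative to the untreated control.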
In general terms: Immunoblotting shows a protein as a band on a membrane.

Test [7] deals with U-937. Nature of the test: Effect on SAHA-induced apoptosis in p53 null human U937 cells assessed as decrease in XIAP expression level by measuring ratio of XIAP to beta-actin level at 2 uM after 24 hrs by Western blot analysis relative to control. Type of test: functional. In a few lines:
as §4

Test [8] has as its system MOLM-13. Nature of the test: Induction of apoptosis in human MOLM13 cells harboring wild type p53/FLT3-ITD mutant at 2 uM after 24 hrs in presence of SAHA by annexin V-FITC/PI staining based flow cytometry. Type of test: functional. The gist of the method: as §2
For test [9], the system named is U-937. As to the kind of experiment: Induction of DNA damage in p53 null human U937 cells at 2 uM after 20 hrs in presence of SAHA by SYBR gold staining based alkaline comet assay. Type of test: functional, cell-based. The gist of the method:
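U937 cells treated 20 h with SAHA and PL alone or combined (16 h for hybrids). Alkaline single-cell gel electrophoresis, SYBR Gold staining, microscopy. Median % DNA in tail from 4 replicate gels ± s.e.m.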

The subject of test [10] is U-937. Nature of the test: Effect on SAHA-induced apoptosis in p53 null human U937 cells assessed as increase in Bim EL expression level by measuring ratio of Bim EL to beta-actin level at 2 uM after 24 hrs by Western blot analysis relative to control. Type of test: functional. The gist of the method: as §4
The species entered for a further test is Homo sapiens. Nature of the test: Effect on SAHA-induced HDAC inhibition in p53 null human U937 cells assessed as hyper acetylation of histone H4 at 1 uM after 4 hrs by Western blot analysis. Type of test: cell-based. The gist of the method:
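U937 cells treated at 1 μM for 4 h. Whole-cell lysates run on SDS-PAGE, transferred to PVDF and immunoblotted for acetyl-histone H4, histone H4, acetyl-α-tubulin and β-actin.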

Test [11] in a line: Antiproliferative activity against human CMY cells after 72 hrs in presence of SAHA by MTT assay. The class given is functional, cell-based. In a few lines: as §1
Test [12] has as its system U-937. As to the kind of experiment: Induction of apoptosis in p53 null human U937 cells at 4 uM after 24 hrs in presence of SAHA by annexin V-FITC/PI staining based flow cytometry. Type of test: functional.
Test [13] deals with U-937. As to the kind of experiment: Induction of apoptosis in p53 null human U937 cells at 4 uM after 24 hrs by annexin V-FITC/PI staining based flow cytometry. Type of test: functional. The gist of the method: as §3
Test [14] relates to MOLM-13. Nature of the test: Induction of cell death in human MOLM13 cells harboring wild type p53/FLT3-ITD mutant after 24 hrs by annexin V-FITC/PI staining based flow cytometry. Type of test: functional. In a few lines:
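MOLM-13 (p53 wt, FLT3-ITD) kept in RPMI 1640 with 20% FBS, 2 mM L-glutamine, penicillin/streptomycin, 37 °C, 5% CO2. Treated 24 h; vehicle DMSO < 0.1% v/v. Annexin V-FITC/PI flow cytometry, % Annexin V+ cells. Three independent experiments in triplicate; one representative shown. EC50 is the concentration giving 50% Annexin V+ cells relative to vehicle.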

For test [15], the system named is U-937. Nature of the test: Induction of DNA damage in p53 null human U937 cells assessed as decrease in Rad51 expression level by measuring ratio of Rad51 to beta-actin level at 2 uM after 24 hrs by Western blot analysis relative to control. The class given is functional. In a few lines:
as §4

Test [16] has as its system U-937. As to the kind of experiment: Induction of cell death in p53 null human U937 cells after 24 hrs by annexin V-FITC/PI staining based flow cytometry. Type of test: functional. The gist of the method: as §3
Test [17] deals with U-937. As to the kind of experiment: Induction of apoptosis in p53 null human U937 cells at 0.5 uM after 24 hrs by annexin V-FITC/PI staining based flow cytometry. The class given is functional. The gist of the method:
as §2

For test [18], the system named is U-937. As to the kind of experiment: Induction of apoptosis in p53 null human U937 cells at 0.25 uM after 24 hrs by annexin V-FITC/PI staining based flow cytometry. The class given is functional. The gist of the method:
as §2

The test system of test [19] is U-937. Nature of the test: Induction of apoptosis in p53 null human U937 cells at 1 uM after 24 hrs by annexin V-FITC/PI staining based flow cytometry. The class given is functional. In a few lines: as §2
Another test deals with MDA-MB-231. As to the kind of experiment: Antiproliferative activity against human MDA-MB-231 cells after 24 hrs by MTT assay. Conditions: MDA-MB-231, 24 h. Type of test: functional, cell-based.

As for `COc1cc(/C=C/C(=O)N2CCC=CC2=O)cc(OC)c1OC` [PIPLARTINE], the values for the half-inhibitory concentration (IC50) (with CMK; in the test with U-937 [4]; in test [11]) were 422 nM, 767 nM and 442 nM, respectively. Moreover, the Activity was found to be 8% in the test on MOLM-13 [1], 6.2% in the test with U-937 [5], 53.6% in the test on MOLM-13 [8] and 81.1% in the test with U-937 [12]. For the same molecule, the outcome in the test on U-937 [2] and in the test filed under Homo sapiens was inactive. Moreover, the outcome with U-937 [3] and in the test on U-937 [9] was Active. Further, the Ratio is reported as 0.8 in the test on U-937 [6], 0.6 in the test with U-937 [7] and 1.8 in the test on U-937 [10].

For `COc1cc(/C=C/C(=O)N2CCC=CC2=O)cc(OC)c1OCCCCCCC(=O)NO`, the Activity with U-937 [13] was 88.5%; in the test on MOLM-13 [14], “Dose-dependent effect”; in the test with U-937 [16] it was “Dose-dependent effect”; in the test with U-937 [19], 13.7%. Also, in the test with U-937 [15], the Ratio was found to be 0.9. Besides, the outcome in the test on U-937 [17] and in the test with U-937 [18] was inactive. Besides, half-maximal inhibition with MDA-MB-231 (IC50) was put at 382 nM.
